What was measured:
[1] = target: T1, E-selectin (Homo sapiens) (UniProt P16581); test: Inhibition of human E-selectin after 2 hrs at 100 uM
T1 sequence (whole entry): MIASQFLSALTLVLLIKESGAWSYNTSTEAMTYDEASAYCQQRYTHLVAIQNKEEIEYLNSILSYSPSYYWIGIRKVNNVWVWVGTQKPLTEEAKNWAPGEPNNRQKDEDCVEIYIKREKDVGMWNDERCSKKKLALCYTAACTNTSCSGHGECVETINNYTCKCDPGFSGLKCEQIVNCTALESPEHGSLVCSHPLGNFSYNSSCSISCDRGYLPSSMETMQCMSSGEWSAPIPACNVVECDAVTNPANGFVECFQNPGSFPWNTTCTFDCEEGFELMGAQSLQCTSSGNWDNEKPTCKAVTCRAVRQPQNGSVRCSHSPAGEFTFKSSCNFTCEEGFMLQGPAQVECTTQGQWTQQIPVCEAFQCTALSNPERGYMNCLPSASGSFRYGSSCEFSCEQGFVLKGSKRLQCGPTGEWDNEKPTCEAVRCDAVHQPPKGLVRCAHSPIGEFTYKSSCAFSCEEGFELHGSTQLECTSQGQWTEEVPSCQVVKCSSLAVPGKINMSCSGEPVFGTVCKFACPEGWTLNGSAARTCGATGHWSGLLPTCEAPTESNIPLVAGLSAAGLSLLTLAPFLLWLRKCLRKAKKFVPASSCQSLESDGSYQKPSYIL
Summary of the method: (§1)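 Human E-, P- or L-selectin/Fc chimera (0.61 nM) captured on anti-Fc-coated wells, then incubated 2 h at 37 °C with peroxidase-streptavidin-complexed sLeX-tyrosine sulfate polyacrylamide ligand plus compound at 100 µM in HEPES buffer pH 7.4 with CaCl2, 1% DMSO. Bound ligand measured by TMB, OD 450 vs 620 nm; % inhibition reported.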

[2] = target: T2, P-selectin (Homo sapiens) (UniProt P16109); test: Inhibition of human P-selectin after 2 hrs at 100 uM; summary of the method: as §1
T2 sequence (whole entry): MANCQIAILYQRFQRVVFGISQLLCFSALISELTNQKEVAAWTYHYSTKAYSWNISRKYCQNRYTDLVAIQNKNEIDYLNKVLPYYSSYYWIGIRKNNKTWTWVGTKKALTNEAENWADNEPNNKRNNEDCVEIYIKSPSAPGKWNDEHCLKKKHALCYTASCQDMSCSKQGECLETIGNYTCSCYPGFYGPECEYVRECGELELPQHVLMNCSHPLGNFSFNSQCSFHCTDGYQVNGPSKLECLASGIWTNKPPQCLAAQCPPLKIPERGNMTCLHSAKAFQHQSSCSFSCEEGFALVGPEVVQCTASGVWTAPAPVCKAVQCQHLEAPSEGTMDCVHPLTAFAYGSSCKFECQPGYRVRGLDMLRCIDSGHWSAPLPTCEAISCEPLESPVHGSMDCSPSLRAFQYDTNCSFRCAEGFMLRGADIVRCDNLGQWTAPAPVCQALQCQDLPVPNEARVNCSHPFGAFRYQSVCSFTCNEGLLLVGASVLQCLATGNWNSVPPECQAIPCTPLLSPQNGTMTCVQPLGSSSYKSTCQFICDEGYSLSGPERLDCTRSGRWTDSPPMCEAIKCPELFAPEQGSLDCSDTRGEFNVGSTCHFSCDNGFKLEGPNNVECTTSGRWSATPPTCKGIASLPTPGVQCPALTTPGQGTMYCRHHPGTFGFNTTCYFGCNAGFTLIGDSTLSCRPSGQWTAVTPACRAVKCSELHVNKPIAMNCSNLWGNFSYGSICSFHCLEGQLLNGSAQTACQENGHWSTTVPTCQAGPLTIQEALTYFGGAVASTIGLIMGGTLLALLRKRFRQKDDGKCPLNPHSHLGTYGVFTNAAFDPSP

[3] = target: T3, L-selectin (Homo sapiens) (UniProt P14151); test: Inhibition of human L-selectin after 2 hrs at 100 uM; summary of the method: as §1
T3 sequence (whole entry): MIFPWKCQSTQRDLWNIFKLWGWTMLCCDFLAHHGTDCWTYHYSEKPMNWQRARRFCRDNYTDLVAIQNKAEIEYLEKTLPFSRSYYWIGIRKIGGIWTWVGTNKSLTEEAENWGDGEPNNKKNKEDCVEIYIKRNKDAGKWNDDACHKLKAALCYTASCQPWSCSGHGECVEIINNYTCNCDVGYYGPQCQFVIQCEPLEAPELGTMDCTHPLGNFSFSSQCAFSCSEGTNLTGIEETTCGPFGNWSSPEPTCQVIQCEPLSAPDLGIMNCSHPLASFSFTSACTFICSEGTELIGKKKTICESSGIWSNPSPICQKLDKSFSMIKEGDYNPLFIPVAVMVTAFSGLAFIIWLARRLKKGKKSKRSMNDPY

[4] = system: HL-60; test: Inhibition of attachment of HL60 cells to P-selectin at 109 uM after 5 mins; format: functional; settings: Homo sapiens, HL-60, 5 min
Summary of the method: (§2)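 Dishes coated with E- or P-selectin/Fc chimera, blocked with BSA, mounted in a parallel flow chamber run recirculating; HL-60 cells at 2.4 million/mL final. Mean inhibition as % of vehicle control from mean cells/field of at least two independent experiments.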

[5] = system: HL-60; test: Inhibition of attachment of HL60 cells to E-selectin at 109 uM after 5 mins; format: functional; settings: Homo sapiens, HL-60, 5 min
Summary of the method: as §2, with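 “final. Cells attached after 5 min continuous flow at calculated shear 1 dyn/cm², with 109 µM compound or DMSO vehicle, counted in five low power fields.” for “final.”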

inhibition [1]	inhibition [2]	inhibition [3]	SMILES	inhibition at 109 µM [4]	inhibition at 109 µM [5]
3.1%	77%	83.6%	O=c1c(O)cccc2cc(O)c(O)c(O)c12		
15%	-5.3%	4.3%	O=c1cc(-c2ccccc2)oc2cc(O)cc(O)c12		
6%	-3%	1.1%	O=C(O)c1cccc(O)c1O		
37.6%	52%	51.7%	O=c1cc(-c2ccccc2)oc2cc(O)c(O)c(O)c12		
8.3%	1.7%	13.5%	Oc1cccc(O)c1O [PYROGALLOL]	24%	47%
25.6%	-1%	12.2%	O=C(O)C1=C[C@@H](O)[C@@H](O)[C@H](O)C1		
19.5%		1.3%	O=C(O)c1ccc(O)c(O)c1		
